Experimental data reported in ChEMBL document CHEMBL1148541, “Biological evaluation of 1-alkyl-3-phenylthioureas as orally active HDL-elevating agents” (Bioorg Med Chem Lett, 2006).
Blank lines part the entries; values can stand above or below the compound they belong to.

What was measured:
Rattus norvegicus [1] = assay: Increase of Apolipoprotein A-I level in cholesterol-fed male rats at 79 mg/kg/day relative to control; assay type: functional
Procedure, shortened: (§1)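 Drug mixed into diet, fed ad libitum for 8 days to groups of six male Sprague–Dawley rats on a cholesterol diet. Serum Apo A-I measured by SDS–polyacrylamide gel electrophoresis or by rat competition ELISA. Reported as % change versus untreated controls, with significance set at p < 0.05.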

Rattus norvegicus [2] = assay: Triglyceride level in cholesterol-fed male rats at 79 mg/kg/day relative to control; assay type: functional
Procedure, shortened: (§2)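 Male Sprague–Dawley rats on a cholesterol diet, in groups of six, received the compound in the diet ad libitum for 8 days. Serum triglycerides are expressed as % change relative to untreated controls, with significance at p < 0.05 versus controls.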

Rattus norvegicus [3] = assay: Increase of total cholesterol level in cholesterol-fed male rats at 79 mg/kg/day relative to control; assay type: functional
Procedure, shortened: (§3)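 Dietary (ad libitum) dosing of groups of six male Sprague–Dawley rats on a cholesterol diet for 8 days. Serum total cholesterol was quantitated enzymatically by a colorimetric method and expressed as % change relative to untreated controls, with significance at p < 0.05.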

Rattus norvegicus [4] = assay: Increase of HDL level in cholesterol-fed male rats by FPLC method at 79 mg/kg/day relative to control; assay type: functional
Procedure, shortened: (§4)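 Groups of six male Sprague–Dawley rats on a cholesterol diet received drug in the diet, ad libitum, for 8 days. Serum lipoproteins separated by FPLC, adapted for robotic automation, and cholesterol quantitated enzymatically by colorimetry. HDL given as % change versus untreated controls, with significance set at p < 0.05.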

Rattus norvegicus [5] = assay: Weight gain in cholesterol-fed male rats at 79 mg/kg/day relative to control; assay type: functional
Procedure, shortened: (§5)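 Groups of six male Sprague–Dawley rats on a cholesterol diet received the compound in the diet, ad libitum, over 8 days. Body weight gain is reported as % change relative to untreated controls.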

Rattus norvegicus [6] = assay: Increase of HDL level in cholesterol-fed male rats by ultracentrifugation method at 79 mg/kg/day relative to control; assay type: functional
Procedure, shortened: (§6)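 Compound given in the diet, ad libitum, to groups of six male Sprague–Dawley rats on a cholesterol diet for 8 days. Serum lipoproteins were separated by classical ultracentrifugation, and HDL cholesterol was quantitated by an enzymatic colorimetric method. Results are reported as % change relative to untreated controls, with significance at p < 0.05 versus controls.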

Hamster [7] = assay: Increase of HDL cholesterol in normal-fed hamster at 52 mg/kg/day; assay type: functional, Cricetulus griseus
Rattus norvegicus [8] = assay: Increase of HDL cholesterol in normal-fed rat at 80 mg/kg/day; assay type: functional
Hamster [9] = assay: Increase of HDL cholesterol in chow-fed hamster at 64 mg/kg/day; assay type: functional, Cricetulus griseus
[10] = molecular target: T1, Peroxisome proliferator-activated receptor alpha (Rattus norvegicus, UniProt P37230); assay: Activity against PPAR-alpha
T1 sequence (P37230 whole entry): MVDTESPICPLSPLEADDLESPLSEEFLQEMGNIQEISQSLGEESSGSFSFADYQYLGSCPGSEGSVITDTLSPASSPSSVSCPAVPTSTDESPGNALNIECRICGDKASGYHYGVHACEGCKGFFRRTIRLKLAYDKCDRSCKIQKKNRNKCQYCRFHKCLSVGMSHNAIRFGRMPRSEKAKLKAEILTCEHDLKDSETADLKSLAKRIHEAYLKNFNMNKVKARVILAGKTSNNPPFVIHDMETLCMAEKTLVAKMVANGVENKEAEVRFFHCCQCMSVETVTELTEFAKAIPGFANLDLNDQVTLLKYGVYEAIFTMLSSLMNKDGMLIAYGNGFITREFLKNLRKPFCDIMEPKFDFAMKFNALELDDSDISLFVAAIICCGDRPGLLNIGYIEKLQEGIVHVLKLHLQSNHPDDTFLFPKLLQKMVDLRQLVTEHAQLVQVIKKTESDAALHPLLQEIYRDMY

Cynomolgus monkey = assay: Increase of HDL cholesterol in chow-fed cynomolgus monkey at 12 mg/kg/day; assay type: functional, Macaca fascicularis
[11] = molecular target: T2, Peroxisome proliferator-activated receptor delta (Homo sapiens, UniProt Q03181); assay: Activity against PPAR-delta
T2 sequence (Q03181 whole entry): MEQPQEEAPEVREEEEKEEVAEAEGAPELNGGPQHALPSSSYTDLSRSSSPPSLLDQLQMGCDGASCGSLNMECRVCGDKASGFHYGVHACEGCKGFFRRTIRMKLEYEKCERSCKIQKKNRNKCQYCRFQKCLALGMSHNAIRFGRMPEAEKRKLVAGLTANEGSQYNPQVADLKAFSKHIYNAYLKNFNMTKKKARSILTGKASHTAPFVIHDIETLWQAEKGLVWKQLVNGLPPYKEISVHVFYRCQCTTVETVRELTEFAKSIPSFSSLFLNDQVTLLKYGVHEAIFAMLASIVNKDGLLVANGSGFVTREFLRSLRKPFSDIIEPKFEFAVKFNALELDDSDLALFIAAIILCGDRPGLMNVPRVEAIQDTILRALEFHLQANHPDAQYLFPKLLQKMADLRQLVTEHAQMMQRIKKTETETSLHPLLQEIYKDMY

Canis familiaris = assay: Increase of HDL cholesterol in normal-fed dog at 35 mg/kg/day; assay type: functional, Canis lupus familiaris
Rhesus monkey = assay: Increase of HDL cholesterol in chow-fed rhesus monkey at 12 mg/kg/day; assay type: functional, Macaca mulatta
Rattus norvegicus [12] = assay: Increase of HDL level in cholesterol-fed male rats by FPLC method at 55 mg/kg/day relative to control; assay type: functional; procedure, shortened: as §4
Rattus norvegicus [13] = assay: Increase of HDL level in cholesterol-fed male rats by ultracentrifugation method at 55 mg/kg/day relative to control; assay type: functional
Procedure, shortened: (§7)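 Cholesterol-fed male Sprague–Dawley rats, six per group, given drug in the diet ad libitum for 8 days. Serum lipoproteins separated by classical ultracentrifugation and HDL cholesterol measured by an enzymatic colorimetric method. Expressed as % change versus untreated controls, with significance set at p < 0.05.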

Rattus norvegicus [14] = assay: Weight gain in cholesterol-fed male rats at 55 mg/kg/day relative to control; assay type: functional; procedure, shortened: as §5
Rattus norvegicus [15] = assay: Triglyceride level in cholesterol-fed male rats at 55 mg/kg/day relative to control; assay type: functional; procedure, shortened: as §2
Rattus norvegicus [16] = assay: Increase of Apolipoprotein A-I level in cholesterol-fed male rats at 55 mg/kg/day relative to control; assay type: functional; procedure, shortened: as §1
Rattus norvegicus [17] = assay: Increase of total cholesterol level in cholesterol-fed male rats at 55 mg/kg/day relative to control; assay type: functional; procedure, shortened: as §3
Rattus norvegicus [18] = assay: Triglyceride level in cholesterol-fed male rats at 57 mg/kg/day relative to control; assay type: functional; procedure, shortened: as §2
Rattus norvegicus [19] = assay: Increase of HDL level in cholesterol-fed male rats by ultracentrifugation method at 57 mg/kg/day relative to control; assay type: functional; procedure, shortened: as §7
Rattus norvegicus [20] = assay: Weight gain in cholesterol-fed male rats at 57 mg/kg/day relative to control; assay type: functional; procedure, shortened: as §5
Rattus norvegicus [21] = assay: Increase of Apolipoprotein A-I level in cholesterol-fed male rats at 57 mg/kg/day relative to control; assay type: functional; procedure, shortened: as §1
Rattus norvegicus [22] = assay: Increase of total cholesterol level in cholesterol-fed male rats at 57 mg/kg/day relative to control; assay type: functional; procedure, shortened: as §3
Rattus norvegicus [23] = assay: Increase of HDL level in cholesterol-fed male rats by FPLC method at 57 mg/kg/day relative to control; assay type: functional; procedure, shortened: as §4
Rattus norvegicus [24] = organism: Rattus norvegicus; assay: Increase in liver enzyme Alkaline phosphatase; assay type: functional; design: concentration or dose not given beside the values
Rattus norvegicus [25] = assay: Triglyceride level in cholesterol-fed male rats at 63 mg/kg/day relative to control; assay type: functional; procedure, shortened: as §2
Rattus norvegicus [26] = assay: Increase of total cholesterol level in cholesterol-fed male rats at 63 mg/kg/day relative to control; assay type: functional; procedure, shortened: as §3
Rattus norvegicus [27] = assay: Weight gain in cholesterol-fed male rats at 63 mg/kg/day relative to control; assay type: functional; procedure, shortened: as §5
Rattus norvegicus [28] = assay: Increase of HDL level in cholesterol-fed male rats by FPLC method at 63 mg/kg/day relative to control; assay type: functional; procedure, shortened: as §4
Rattus norvegicus [29] = assay: Increase of Apolipoprotein A-I level in cholesterol-fed male rats at 63 mg/kg/day relative to control; assay type: functional; procedure, shortened: as §1
Rattus norvegicus [30] = assay: Increase of HDL level in cholesterol-fed male rats by ultracentrifugation method at 63 mg/kg/day relative to control; assay type: functional; procedure, shortened: as §7
Rattus norvegicus [31] = assay: Increase of total cholesterol level in cholesterol-fed male rats at 62 mg/kg/day relative to control; assay type: functional; procedure, shortened: as §3
Rattus norvegicus [32] = assay: Weight gain in cholesterol-fed male rats at 62 mg/kg/day relative to control; assay type: functional; procedure, shortened: as §5
Rattus norvegicus [33] = assay: Triglyceride level in cholesterol-fed male rats at 62 mg/kg/day relative to control; assay type: functional; procedure, shortened: as §2
Rattus norvegicus [34] = assay: Increase of HDL level in cholesterol-fed male rats by FPLC method at 62 mg/kg/day relative to control; assay type: functional; procedure, shortened: as §4
Rattus norvegicus [35] = assay: Increase of HDL level in cholesterol-fed male rats by ultracentrifugation method at 62 mg/kg/day relative to control; assay type: functional; procedure, shortened: as §7
Rattus norvegicus [36] = assay: Increase of Apolipoprotein A-I level in cholesterol-fed male rats at 62 mg/kg/day relative to control; assay type: functional; procedure, shortened: as §1
Rattus norvegicus [37] = assay: Triglyceride level in cholesterol-fed male rats at 77 mg/kg/day relative to control; assay type: functional; procedure, shortened: as §2
Rattus norvegicus [38] = assay: Increase of HDL level in cholesterol-fed male rats by ultracentrifugation method at 77 mg/kg/day relative to control; assay type: functional; procedure, shortened: as §6
Rattus norvegicus [39] = assay: Increase of Apolipoprotein A-I level in cholesterol-fed male rats at 77 mg/kg/day relative to control; assay type: functional; procedure, shortened: as §1
Rattus norvegicus [40] = assay: Increase of total cholesterol level in cholesterol-fed male rats at 77 mg/kg/day relative to control; assay type: functional; procedure, shortened: as §3
Rattus norvegicus [41] = assay: Increase of HDL level in cholesterol-fed male rats by FPLC method at 77 mg/kg/day relative to control; assay type: functional; procedure, shortened: as §4
Rattus norvegicus [42] = assay: Weight gain in cholesterol-fed male rats at 77 mg/kg/day relative to control; assay type: functional; procedure, shortened: as §5

Compound: CCC/N=C(\S)Nc1cc(OC)ccc1OC
Activity (Rattus norvegicus [1]): 19%
Activity (Rattus norvegicus [2]): -23%
Activity (Rattus norvegicus [3]): 60%
Activity (Rattus norvegicus [4]): 97%
Activity (Rattus norvegicus [5]): 14%
Activity (Rattus norvegicus [6]): 108%

EC50 [10]: > 100 µM
EC50 [11]: > 100 µM
Compound: Cc1ccc(Cl)cc1N/C(S)=N/CC(C)C
Activity (Hamster [7]): 44%
Activity (Rattus norvegicus [8]): 75%
Activity (Hamster [9]): 15%
Activity (Rattus norvegicus [1]): 77%
Activity (Cynomolgus monkey): 100%
Activity (Rattus norvegicus [2]): -54%
Activity (Rattus norvegicus [3]): -11%
Activity (Canis familiaris): 50%
Activity (Rattus norvegicus [4]): 260%
Activity (Rattus norvegicus [5]): -12%
Activity (Rhesus monkey): 75%
Activity (Rattus norvegicus [6]): 104%

EC50 [10]: > 100 µM
EC50 [11]: > 100 µM
Compound: CCC/N=C(\S)Nc1cc(Cl)ccc1C
Activity (Rattus norvegicus [12]): 292%
Activity (Rattus norvegicus [13]): 83%
Activity (Rattus norvegicus [14]): -78%
Activity (Rattus norvegicus [15]): -54%
Activity (Rattus norvegicus [16]): 54%
Activity (Rattus norvegicus [17]): 6%

Compound: CCC/N=C(\S)Nc1cc(F)ccc1C
Activity (Rattus norvegicus [18]): -58%
Activity (Rattus norvegicus [19]): 152%
Activity (Rattus norvegicus [20]): -77%
Activity (Rattus norvegicus [21]): 18%
Activity (Rattus norvegicus [22]): 54%
Activity (Rattus norvegicus [23]): 312%

Compound: CCC/N=C(\S)Nc1cc(Br)ccc1C
Activity (Rattus norvegicus [24]): 44%
Activity (Rattus norvegicus [25]): -53%
Activity (Rattus norvegicus [26]): 47%
Activity (Rattus norvegicus [27]): -29%
Activity (Rattus norvegicus [28]): 306%
Activity (Rattus norvegicus [29]): 46%
Activity (Rattus norvegicus [30]): 142%

Compound: CCC/N=C(\S)Nc1cc(C)ccc1C
Activity (Rattus norvegicus [24]): 75%
Activity (Rattus norvegicus [31]): 29%
Activity (Rattus norvegicus [32]): -38%
Activity (Rattus norvegicus [33]): -59%
Activity (Rattus norvegicus [34]): 278%
Activity (Rattus norvegicus [35]): 127%
Activity (Rattus norvegicus [36]): 72%

Compound: Cc1ccc(Cl)cc1/N=C(\S)NC(C)(C)C
Activity (Rattus norvegicus [37]): -31%
Activity (Rattus norvegicus [38]): 30%
Activity (Rattus norvegicus [39]): 60%
Activity (Rattus norvegicus [40]): -15%
Activity (Rattus norvegicus [41]): 22%
Activity (Rattus norvegicus [42]): 9%
